In ChEMBL document CHEMBL4196022, “Alkynyl-containing phenylthiazoles: Systemically active antibacterial agents effective against methicillin-resistant Staphylococcus aureus (MRSA)” (Eur J Med Chem, 2018):
Values after ≈ are worked out from the molar mass of the structure shown. Active and inactive are the calls of the source. The rule behind the calls is not given here.

Tests used:
Staphylococcus aureus [1] = assay: Antibacterial activity against vancomycin-resistant Staphylococcus aureus VRS10 after 20 hrs by broth microdilution assay; type: functional; conditions: VRS10, 20 h
How it was run: (§1)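 Broth microdilution per CLSI in cation-adjusted Mueller Hinton broth. Compounds serially diluted, in triplicate. Incubation at 37 °C for at least 20 hours. MIC taken as the lowest concentration with no visible bacterial growth.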

Staphylococcus aureus [2] = assay: Ratio of MBC to MIC for methicillin-resistant Staphylococcus aureus NRS107; type: functional
How it was run: (§2)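 MBC/MIC ratio. […] MBC by plating no-growth wells onto tryptic soy agar at 37 °C for at least 18 h; taken as the concentration giving 99.9% growth inhibition.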

Staphylococcus aureus [3] = assay: Antibacterial activity against methicillin-resistant Staphylococcus aureus NRS119 after 20 hrs by broth microdilution assay; type: functional; conditions: NRS119, 20 h; how it was run: as §1
Staphylococcus aureus [4] = assay: Potency index, ratio of vancomycin MIC to compound MIC for antibacterial activity against vancomycin-resistant Staphylococcus aureus VRS11a; type: functional
Staphylococcus aureus [5] = assay: Ratio of MBC to MIC for vancomycin-resistant Staphylococcus aureus VRS12; type: functional; how it was run: as §2
Staphylococcus aureus [6] = assay: Ratio of MBC to MIC for vancomycin-resistant Staphylococcus aureus VRS11a; type: functional; how it was run: as §2
J774 [7] = assay: Cytotoxicity against mouse J774 cells assessed as reduction in cell viability up to 16 ug/ml after 24 hrs by MTS assay; type: cell-based; conditions: j774, 24 h
How it was run: (§3)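 J774 murine macrophages were grown in DMEM with 10% FBS at 37 °C, 5% CO2. Compounds were tested at 8, 16 and 32 μg/mL in triplicate for 24 h, with a DMSO-matched control. MTS was added for 4 h and absorbance read at 490 nm. Viability is given as % of DMSO control (mean ± SD); Student t-test with Holm-Sidak test.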

Staphylococcus aureus [8] = assay: Ratio of MBC to MIC for methicillin-resistant Staphylococcus aureus USA300; type: functional; how it was run: as §2
Staphylococcus aureus [9] = assay: Bactericidal activity against methicillin-resistant Staphylococcus aureus USA300 assessed as reduction in bacterial load at 4 times MIC after 24 hrs by time kill assay relative to control; type: functional
HRT-18 cell line = assay: Cytotoxicity against human HRT18 cells assessed as reduction in cell viability up to 32 ug/ml after 2 hrs by MTS assay; type: cell-based; conditions: hrt-18, 2 h
Staphylococcus aureus [10] = assay: Potency index, ratio of vancomycin MIC to compound MIC for antibacterial activity against vancomycin-resistant Staphylococcus aureus VRS10; type: functional
Staphylococcus aureus [11] = assay: Ratio of MBC to MIC for methicillin-resistant Staphylococcus aureus NRS123 (USA400); type: functional; how it was run: as §2
Staphylococcus aureus [12] = assay: Antibacterial activity against vancomycin-resistant Staphylococcus aureus VRS12 after 20 hrs by broth microdilution assay; type: functional; conditions: VRS12, 20 h; how it was run: as §1
Staphylococcus aureus [13] = assay: Antibacterial activity against methicillin-resistant Staphylococcus aureus NRS123 (USA400) after 20 hrs by broth microdilution assay; type: functional; how it was run: as §1
Staphylococcus aureus [14] = assay: Antibacterial activity against methicillin-resistant Staphylococcus aureus NRS123 (USA400) infected in mouse J774 cells at 16 ug/ml after 24 hrs; type: functional, organism-based
How it was run: (§4)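 J774 macrophages grown in DMEM with 10% FBS at 37 °C, 5% CO2. Infected with USA400 at MOI ~100:1 for 1 h, then washed with gentamicin 50 μg/mL. Treated in triplicate wells for 24 h, washed with gentamicin again and lysed with 0.1% Triton X-100. Lysate plated on tryptic soy agar for 18–22 h; CFU/mL counted.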

Staphylococcus aureus [15] = assay: Bactericidal activity against methicillin resistant Staphylococcus aureus NRS123 (USA400) up to 18 hrs by broth microdilution assay; type: functional; conditions: read-out: MBC99.9
Staphylococcus aureus [16] = assay: Bactericidal activity against methicillin resistant vancomycin-resistant Staphylococcus aureus VRS10 up to 18 hrs by broth microdilution assay; type: functional; conditions: VRS10, 18 h, read-out: MBC99.9
Staphylococcus aureus [17] = assay: Bactericidal activity against methicillin-resistant Staphylococcus aureus USA300 up to 18 hrs by broth microdilution assay; type: functional; conditions: USA300, 18 h, read-out: MBC99.9
Staphylococcus aureus [18] = assay: Antibacterial activity against methicillin-resistant Staphylococcus aureus USA300 after 20 hrs by broth microdilution assay; type: functional; conditions: USA300, 20 h; how it was run: as §1
[19] = Selectivity index, ratio of toxic concentration for human HRT18 cells to MIC for methicillin-resistant Staphylococcus aureus; type: toxicity; conditions: read-out: Selectivity Index
Staphylococcus aureus [20] = assay: Antibacterial activity against methicillin-resistant Staphylococcus aureus NRS107 after 20 hrs by broth microdilution assay; type: functional; conditions: NRS107, 20 h; how it was run: as §1
Staphylococcus aureus [21] = assay: Bactericidal activity against methicillin resistant vancomycin-resistant Staphylococcus aureus VRS11a up to 18 hrs by broth microdilution assay; type: functional; conditions: read-out: MBC99.9
Staphylococcus aureus [22] = assay: Antibacterial activity against vancomycin-resistant Staphylococcus aureus VRS11a after 20 hrs by broth microdilution assay; type: functional; how it was run: as §1
Staphylococcus aureus [23] = assay: Bactericidal activity against methicillin resistant vancomycin-resistant Staphylococcus aureus VRS12 up to 18 hrs by broth microdilution assay; type: functional; conditions: VRS12, 18 h, read-out: MBC99.9
How it was run: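 MBC set up from the MIC plates. Aliquots from wells with no growth spotted onto tryptic soy agar and incubated at 37 °C for at least 18 hours. MBC taken as the lowest concentration giving 99.9% inhibition of bacterial growth.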

Staphylococcus aureus [24] = assay: Bactericidal activity against methicillin-resistant Staphylococcus aureus NRS119 up to 18 hrs by broth microdilution assay; type: functional; conditions: NRS119, 18 h, read-out: MBC99.9
Staphylococcus aureus [25] = assay: Bactericidal activity against methicillin-resistant Staphylococcus aureus USA300 assessed as reduction in bacterial load at 4 times MIC after 12 hrs by time kill assay relative to control; type: functional
Staphylococcus aureus [26] = assay: Ratio of MBC to MIC for vancomycin-resistant Staphylococcus aureus VRS10; type: functional; how it was run: as §2
Staphylococcus aureus [27] = assay: Potency index, ratio of vancomycin MIC to compound MIC for antibacterial activity against vancomycin-resistant Staphylococcus aureus VRS12; type: functional
Staphylococcus aureus [28] = assay: Bactericidal activity against methicillin-resistant Staphylococcus aureus NRS107 up to 18 hrs by broth microdilution assay; type: functional; conditions: NRS107, 18 h, read-out: MBC99.9
Staphylococcus aureus [29] = assay: Ratio of MBC to MIC for methicillin-resistant Staphylococcus aureus NRS119; type: functional; how it was run: as §2
Staphylococcus aureus [30] = assay: Bactericidal activity against methicillin-resistant Staphylococcus aureus USA300 assessed as reduction in bacterial load at 4 times MIC after 4 hrs by time kill assay relative to control; type: functional
[31] = human, microsomes, 1 h, 0.1 µM
Staphylococcus aureus [32] = assay: Antibacterial activity against methicillin-resistant Staphylococcus aureus NRS123 (USA400) infected in mouse J774 cells at 8 ug/ml after 24 hrs; type: functional, organism-based; how it was run: as §4
Staphylococcus aureus [33] = assay: Inhibition of UPPS/UPPP in vancomycin-resistant Staphylococcus aureus VRS10 assessed as potentiation of vancomycin-induced antibacterial activity by measuring fold reduction in vancomycin MIC at 0.5 times MIC preincubated for 30 mins followed by vancomycin addition measured after 20 to 22 hrs by broth microdilution assay relative to control
How it was run: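 VRS10 suspension pre-exposed to compound at ½ × MIC for 30 min at room temperature. […] Incubation at 37 °C for 20–22 h before the MIC was read; untreated bacteria served as control.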

Staphylococcus aureus [34] = assay: Bactericidal activity against methicillin-resistant Staphylococcus aureus NRS123 (USA400) assessed as reduction in bacterial load at 4 times MIC after 8 hrs by time kill assay relative to control; type: functional
J774 [35] = assay: Cytotoxicity against mouse J774 cells assessed as reduction in cell viability up to 8 ug/ml after 24 hrs by MTS assay; type: cell-based; conditions: j774, 24 h; how it was run: as §3

| Structure (SMILES) | MIC (Staphylococcus aureus [1]) | Ratio (Staphylococcus aureus [2]) | MIC (Staphylococcus aureus [3]) | Ratio (Staphylococcus aureus [4]) | Ratio (Staphylococcus aureus [5]) | Ratio (Staphylococcus aureus [8]) | Activity (HRT-18 cell line) | Ratio (Staphylococcus aureus [10]) | Ratio (Staphylococcus aureus [11]) | MIC (Staphylococcus aureus [12]) | MIC (Staphylococcus aureus [13]) | MBC (Staphylococcus aureus [15]) | MBC (Staphylococcus aureus [16]) | MBC (Staphylococcus aureus [17]) | MIC (Staphylococcus aureus [18]) | selectivity ratio [19] | MIC (Staphylococcus aureus [20]) | MBC (Staphylococcus aureus [21]) | MIC (Staphylococcus aureus [22]) | MBC (Staphylococcus aureus [23]) | other results |
| --- | --- | --- | --- | --- | --- | --- | --- | --- | --- | --- | --- | --- | --- | --- | --- | --- | --- | --- | --- | --- | --- |
| C/C(=N\NC(=N)N)c1sc(-c2ccc(C#CC3CCCCC3)cc2)nc1C | 2 µg/mL (≈ 5.27 µM) | <=3 | 4 µg/mL (≈ 10.5 µM) | >100 | <=3 | <=3 | Non-Toxic | >100 | <=3 | 2 µg/mL (≈ 5.27 µM) | 2 µg/mL (≈ 5.27 µM) | 2 µg/mL (≈ 5.27 µM) | 2 µg/mL (≈ 5.27 µM) | 4 µg/mL (≈ 10.5 µM) | 2 µg/mL (≈ 5.27 µM) | 7 to 31 | 16 µg/mL (≈ 42.2 µM) | 2 µg/mL (≈ 5.27 µM) | 1 µg/mL (≈ 2.63 µM) | 2 µg/mL (≈ 5.27 µM) | Ratio (Staphylococcus aureus [6]): <=3; Activity (J774 [7]): Non-Toxic; Activity (Staphylococcus aureus [9]): 4.3 deltalog10CFU/ml; Activity (Staphylococcus aureus [14]): inactive; MBC (Staphylococcus aureus [24]): 4 µg/mL (≈ 10.5 µM); Activity (Staphylococcus aureus [25]): 2.8 deltalog10CFU/ml; Ratio (Staphylococcus aureus [26]): <=3; Ratio (Staphylococcus aureus [27]): 8; MBC (Staphylococcus aureus [28]): 16 µg/mL (≈ 42.2 µM); Ratio (Staphylococcus aureus [29]): <=3; Activity (Staphylococcus aureus [30]): 1.9 deltalog10CFU/ml |
| C/C(=N\NC1=NCCN1)c1sc(-c2ccc(C#CC3CC3)cc2)nc1C |  |  |  |  |  |  |  |  |  |  |  |  |  | 16 µg/mL (≈ 44 µM) | 8 µg/mL (≈ 22 µM) |  |  |  |  |  | CLH [31]: < 115.5 µL/min/mg |
| C/C(=N\NC(=N)N)c1sc(-c2ccc(C#CC3CCCC3)cc2)nc1C | 2 µg/mL (≈ 5.47 µM) | <=3 | 1 µg/mL (≈ 2.74 µM) | >100 | <=3 | <=3 | Non-Toxic | >100 | <=3 | 2 µg/mL (≈ 5.47 µM) | 2 µg/mL (≈ 5.47 µM) | 2 µg/mL (≈ 5.47 µM) | 2 µg/mL (≈ 5.47 µM) | 4 µg/mL (≈ 10.9 µM) | 2 µg/mL (≈ 5.47 µM) | 7 to 31 | 2 µg/mL (≈ 5.47 µM) | 4 µg/mL (≈ 10.9 µM) | 1 µg/mL (≈ 2.74 µM) | 2 µg/mL (≈ 5.47 µM) | Activity (Staphylococcus aureus [32]): inactive; fold change (FC) (Staphylococcus aureus [33]): 512; Ratio (Staphylococcus aureus [6]; read-out: Ratio): 4; Activity (Staphylococcus aureus [34]): 3 deltalog10CFU/ml; MBC (Staphylococcus aureus [24]): 2 µg/mL (≈ 5.47 µM); Ratio (Staphylococcus aureus [26]): <=3; Activity (J774 [35]): Non-Toxic; Ratio (Staphylococcus aureus [27]): 8; MBC (Staphylococcus aureus [28]): 2 µg/mL (≈ 5.47 µM); Ratio (Staphylococcus aureus [29]): <=3 |
